Assay results published in ChEMBL document CHEMBL1275598, “In vitro activity of ceftaroline against community-associated methicillin-resistant, vancomycin-intermediate, vancomycin-resistant, and daptomycin-nonsusceptible Staphylococcus aureus isolates” (2010).
Values after ≈ are worked out from the molar mass of the structure shown.

Key:
Format in all cases: functional
[1] = tested on: Staphylococcus aureus; experiment: Antimicrobial activity against vancomycin-resistant Staphylococcus aureus assessed as resistant isolates by microdilution method
Summary of the method: (§1)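 CLSI broth microdilution MICs in cation-adjusted Mueller-Hinton broth, read visually as the lowest concentration with no visible growth. Percent of isolates classed susceptible or resistant was assigned using CLSI breakpoints.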

[2] = tested on: Staphylococcus aureus; experiment: Antimicrobial activity against vancomycin resistant Staphylococcus aureus VRS-4 expressing SCCmec type 4 element by microdilution method
Summary of the method: (§2)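 Broth microdilution per CLSI in cation-adjusted Mueller-Hinton broth. Antibiotic powders were reconstituted per CLSI. The MIC was read visually as the lowest drug concentration with no visible growth. S. aureus ATCC 29213 and E. faecalis ATCC 29212 served as control strains. VISA and VRSA isolates came from the NARSA program.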

[3] = tested on: Staphylococcus aureus; experiment: Antimicrobial activity against vancomycin intermediate Staphylococcus aureus NRS-402 expressing SCCmec type 2 element by microdilution method
Summary of the method: (§3)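 MIC by broth microdilution in cation-adjusted Mueller-Hinton broth, following CLSI guidelines; antibiotic powders reconstituted per CLSI. Read visually as the lowest drug concentration well with no visible growth. S. aureus ATCC 29213 and E. faecalis ATCC 29212 served as control strains. CA-MRSA: hospital patients culture-positive within 48 h of admission. DNSSA: patient blood isolates. VISA: obtained from the NARSA program.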

[4] = tested on: Staphylococcus aureus; experiment: Antimicrobial activity against vancomycin resistant Staphylococcus aureus VRS-2 expressing SCCmec type 2 element by microdilution method; summary of the method: as §2
[5] = tested on: Staphylococcus aureus; experiment: Antimicrobial activity against vancomycin resistant Staphylococcus aureus VRS-9 expressing SCCmec type 2 element by microdilution method; summary of the method: as §2
[6] = tested on: Staphylococcus aureus; experiment: Bactericidal activity against daptomycin-nonsusceptible Staphylococcus aureus assessed as antibiotic concentration that reduced the number of viable cells by =>99.9% by colony count method
Summary of the method: (§4)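 MBC per CLSI guidelines. It was taken as the antibiotic concentration giving ≥99.9% reduction in viable cells, based on colony counts from the growth control well and rejection values from Pearson's tables.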

[7] = tested on: Staphylococcus aureus; experiment: Bactericidal activity against vancomycin-resistant Staphylococcus aureus assessed as antibiotic concentration that reduced the number of viable cells by =>99.9% by colony count method; conditions: for MBC: Staphylococcus aureus
Summary of the method: (§5)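 MBC per CLSI following microdilution in cation-adjusted Mueller-Hinton broth. Defined as the concentration giving ≥99.9% reduction in viable cells, judged from colony counts of the growth control well against Pearson rejection-value tables. CA-MRSA isolates were hospital patients' isolates with positive MRSA culture within 48 h of admission.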

[8] = tested on: Staphylococcus aureus; experiment: Antimicrobial activity against vancomycin resistant Staphylococcus aureus VRS-5 expressing SCCmec type 2 element by microdilution method; summary of the method: as §2
[9] = tested on: Staphylococcus aureus; experiment: Antimicrobial activity against community-acquired methicillin-resistant Staphylococcus aureus assessed as susceptible isolates by microdilution method
Summary of the method: (§6)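 MICs by CLSI broth microdilution in cation-adjusted Mueller-Hinton broth, read visually as the lowest concentration with no visible growth. Percentages of susceptible or resistant isolates assigned using CLSI breakpoints. Isolates: CA-MRSA (n = 92, positive within 48 h of admission) and DNSSA (n = 7, blood).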

[10] = tested on: Staphylococcus aureus; experiment: Antimicrobial activity against vancomycin-resistant Staphylococcus aureus by microdilution method; summary of the method: as §2
[11] = tested on: Staphylococcus aureus; experiment: Antimicrobial activity against community-acquired methicillin-resistant Staphylococcus aureus assessed as resistant isolates by microdilution method; summary of the method: as §6
[12] = tested on: Staphylococcus aureus; experiment: Antimicrobial activity against vancomycin intermediate Staphylococcus aureus NRS-17 expressing SCCmec type 2 element by microdilution method; summary of the method: as §3
[13] = tested on: Staphylococcus aureus; experiment: Bactericidal activity against vancomycin-intermediate Staphylococcus aureus assessed as antibiotic concentration that reduced the number of viable cells by =>99.9% by colony count method; conditions: for MBC: Staphylococcus aureus; summary of the method: as §4
[14] = tested on: Staphylococcus aureus; experiment: Antimicrobial activity against daptomycin-nonsusceptible Staphylococcus aureus assessed as resistant isolates by microdilution method; summary of the method: as §6
[15] = tested on: Staphylococcus aureus; experiment: Antimicrobial activity against community-acquired methicillin-resistant Staphylococcus aureus by microdilution method; summary of the method: as §3
[16] = tested on: Staphylococcus aureus; experiment: Antimicrobial activity against vancomycin resistant Staphylococcus aureus VRS-1 expressing SCCmec type 2 element by microdilution method; summary of the method: as §2
[17] = tested on: Staphylococcus aureus; experiment: Antimicrobial activity against vancomycin-resistant Staphylococcus aureus assessed as susceptible isolates by microdilution method; summary of the method: as §1
[18] = tested on: Staphylococcus aureus; experiment: Antimicrobial activity against vancomycin resistant Staphylococcus aureus VRS-7 expressing SCCmec element by microdilution method; summary of the method: as §2
[19] = tested on: Staphylococcus aureus; experiment: Antimicrobial activity against daptomycin-nonsusceptible Staphylococcus aureus assessed as susceptible isolates by microdilution method; summary of the method: as §6
[20] = tested on: Staphylococcus aureus; experiment: Antimicrobial activity against vancomycin intermediate Staphylococcus aureus NRS-118 expressing SCCmec type 1 element by microdilution method; summary of the method: as §3
[21] = tested on: Staphylococcus aureus; experiment: Antimicrobial activity against vancomycin resistant Staphylococcus aureus VRS-3 expressing SCCmec type 4 element by microdilution method; summary of the method: as §2
[22] = tested on: Staphylococcus aureus; experiment: Antimicrobial activity against vancomycin-intermediate Staphylococcus aureus assessed as resistant isolates by microdilution method; summary of the method: as §1
[23] = tested on: Staphylococcus aureus; experiment: Antimicrobial activity against vancomycin intermediate Staphylococcus aureus NRS-404 expressing SCCmec type 2 element by microdilution method; summary of the method: as §3
[24] = tested on: Staphylococcus aureus; experiment: Antimicrobial activity against vancomycin resistant Staphylococcus aureus VRS-8 expressing SCCmec element by microdilution method; summary of the method: as §2
[25] = tested on: Staphylococcus aureus; experiment: Antimicrobial activity against vancomycin intermediate Staphylococcus aureus NRS-3 expressing SCCmec type 2 element by microdilution method; summary of the method: as §3
[26] = tested on: Staphylococcus aureus; experiment: Antimicrobial activity against vancomycin resistant Staphylococcus aureus VRS-10 expressing SCCmec type 2 element by microdilution method; summary of the method: as §2
[27] = tested on: Staphylococcus aureus; experiment: Antimicrobial activity against daptomycin-nonsusceptible Staphylococcus aureus by microdilution method; summary of the method: as §3
[28] = tested on: Staphylococcus aureus; experiment: Antimicrobial activity against vancomycin-intermediate Staphylococcus aureus by microdilution method; summary of the method: as §2
[29] = tested on: Staphylococcus aureus; experiment: Antimicrobial activity against vancomycin-intermediate Staphylococcus aureus assessed as susceptible isolates by microdilution method
Summary of the method: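 CLSI broth microdilution in cation-adjusted Mueller-Hinton broth. MIC is the lowest concentration well with no visible growth, read by eye. Isolates were classed susceptible from CLSI breakpoints. S. aureus ATCC 29213 and E. faecalis ATCC 29212 were used as MIC control strains.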

[30] = tested on: Staphylococcus aureus; experiment: Antimicrobial activity against vancomycin resistant Staphylococcus aureus VRS-6 expressing SCCmec type 2 element by microdilution method; summary of the method: as §2
[31] = tested on: Staphylococcus aureus; experiment: Bactericidal activity against community-acquired methicillin-resistant Staphylococcus aureus assessed as antibiotic concentration that reduced the number of viable cells by =>99.9% by colony count method; conditions: for MBC: Staphylococcus aureus; summary of the method: as §5
[32] = tested on: Staphylococcus aureus; experiment: Antimicrobial activity against vancomycin intermediate Staphylococcus aureus NRS-68 expressing SCCmec type 2 element by microdilution method; summary of the method: as §3
[33] = tested on: Staphylococcus aureus; experiment: Antimicrobial activity against vancomycin intermediate Staphylococcus aureus NRS-26 expressing SCCmec type 2 element by microdilution method; summary of the method: as §3
[34] = tested on: Staphylococcus aureus; experiment: Antimicrobial activity against vancomycin intermediate Staphylococcus aureus NRS-73 expressing SCCmec type 4d element by microdilution method; summary of the method: as §3
[35] = tested on: Staphylococcus aureus; experiment: Antimicrobial activity against vancomycin intermediate Staphylococcus aureus NRS-27 expressing SCCmec type 2 element by microdilution method; summary of the method: as §3
[36] = tested on: Staphylococcus aureus; experiment: Antimicrobial activity against vancomycin intermediate Staphylococcus aureus NRS-22 expressing SCCmec type 2 element by microdilution method; summary of the method: as §3
[37] = tested on: Staphylococcus aureus; experiment: Antimicrobial activity against vancomycin intermediate Staphylococcus aureus NRS-403 expressing SCCmec type 2 element by microdilution method; summary of the method: as §3
[38] = tested on: Staphylococcus aureus; experiment: Antimicrobial activity against vancomycin intermediate Staphylococcus aureus NRS-19 expressing SCCmec type 2 element by microdilution method; summary of the method: as §3

In the case of `CN[C@H](CC(C)C)C(=O)N[C@H]1C(=O)N[C@@H](CC(N)=O)C(=O)N[C@H]2C(=O)N[C@H]3C(=O)N[C@H](C(=O)N[C@H](C(=O)O)c4cc(O)cc(O)c4-c4cc3ccc4O)[C@H](O)c3ccc(c(Cl)c3)Oc3cc2cc(c3O[C@@H]2O[C@H](CO)[C@@H](O)[C@H](O)[C@H]2O[C@H]2C[C@](C)(N)[C@H](O)[C@H](C)O2)Oc2ccc(cc2Cl)[C@H]1O` [VANCOMYCIN], the Activity [1] was 100%, the MIC [2] was over 64 µg/mL and the MIC [3] was 8 µg/mL (≈ 5.52 µM). For the same compound, the MIC [4] was 32 µg/mL (≈ 22.1 µM), the MIC [5] was over 64 µg/mL and the MBC50 [6] was 2 µg/mL (≈ 1.38 µM). For the same compound, the MBC ([6]; Staphylococcus aureus, read-out: MBC) was 2 µg/mL (≈ 1.38 µM), the MBC50 [7] was over 64 µg/mL and the MBC90 [7] was over 64 µg/mL. For the same compound, the MBC [7] was over 64 µg/mL, the MIC [8] was over 64 µg/mL and the Activity [9] was 100%. It also gave an MIC50 [10] of over 64 µg/mL, an MIC90 [10] of over 64 µg/mL and an Activity [11] of 0%. It also gave an MIC [12] of 8 µg/mL (≈ 5.52 µM), an MBC50 [13] of 4 µg/mL (≈ 2.76 µM) and an MBC90 [13] of 8 µg/mL (≈ 5.52 µM). It also gave an MBC [13] of 1 µg/mL (≈ 0.69 µM), an Activity [14] of 0% and an MIC50 [15] of 1 µg/mL (≈ 0.69 µM). The MIC90 [15] was 1 µg/mL (≈ 0.69 µM), the MIC [16] was over 64 µg/mL and the Activity [17] was 0%. It also gave an MIC [18] of over 64 µg/mL, an Activity [19] of 100% and an MIC [20] of 8 µg/mL (≈ 5.52 µM). For the same compound, the MIC [21] was 32 µg/mL (≈ 22.1 µM), the Activity [22] was 0% and the MIC [23] was 8 µg/mL (≈ 5.52 µM). The MIC [24] was over 64 µg/mL, the MIC [25] was 8 µg/mL (≈ 5.52 µM) and the MIC [26] was over 64 µg/mL. For the same compound, the MIC50 ([27]; Staphylococcus aureus) was 2 µg/mL (≈ 1.38 µM), the MIC50 [28] was 4 µg/mL (≈ 2.76 µM) and the MIC90 [28] was 8 µg/mL (≈ 5.52 µM). It also gave an Activity [29] of 13%, an MIC [30] of over 64 µg/mL and an MBC50 [31] of 1 µg/mL (≈ 0.69 µM). The MBC90 [31] was 1 µg/mL (≈ 0.69 µM) and the MBC [31] was 0.5 µg/mL (≈ 0.345 µM).
For `CC(=O)NC[C@H]1CN(c2ccc(N3CCOCC3)c(F)c2)C(=O)O1` [LINEZOLID], the MIC [3] was 0.5 µg/mL (≈ 1.48 µM), the MIC [5] was 1 µg/mL (≈ 2.96 µM) and the MIC [32] was 1 µg/mL (≈ 2.96 µM). The MBC50 [6] was over 8 µg/mL, the MBC [7] was over 8 µg/mL and the MIC50 [10] was 2 µg/mL (≈ 5.93 µM). For the same compound, the MIC90 [10] was 2 µg/mL (≈ 5.93 µM), the MIC [33] was 1 µg/mL (≈ 2.96 µM) and the MIC [12] was 1 µg/mL (≈ 2.96 µM). It also gave an MIC [34] of 1 µg/mL (≈ 2.96 µM), an MBC50 [13] of 4 µg/mL (≈ 11.9 µM) and an MBC90 [13] of over 8 µg/mL. The MBC [13] was over 1 µg/mL, the MIC50 [15] was 2 µg/mL (≈ 5.93 µM) and the MIC90 [15] was 2 µg/mL (≈ 5.93 µM). For the same compound, the MIC [18] was 1 µg/mL (≈ 2.96 µM), the Activity [19] was 100% and the MIC [35] was 1 µg/mL (≈ 2.96 µM). For the same compound, the MIC [20] was 1 µg/mL (≈ 2.96 µM), the MIC [36] was 1 µg/mL (≈ 2.96 µM) and the MIC [24] was 1 µg/mL (≈ 2.96 µM). The MIC [27] was 1 µg/mL (≈ 2.96 µM), the MIC50 ([27]; Staphylococcus aureus) was 2 µg/mL (≈ 5.93 µM) and the MIC ([27]; Staphylococcus aureus, read-out: MIC) was 1.48 µg/mL (≈ 4.39 µM). The MIC50 [28] was 2 µg/mL (≈ 5.93 µM), the MIC90 [28] was 2 µg/mL (≈ 5.93 µM) and the Activity [29] was 100%. It also gave an MBC [31] of over 4 µg/mL, an MIC [37] of 1 µg/mL (≈ 2.96 µM) and an MIC [38] of 1 µg/mL (≈ 2.96 µM).
